Source: PMC4077287 (Angewandte Chemie (International ed. in English), 2013)

Key:
[1] = tested on: caspase-3 activity in HeLa cell lysates; assay: Caspase-3 assay of lysates of Dox-treated HeLa cells; format: cell-based; conditions: doxorubicin 2 μM, 24 h
[2] = tested on: caspase-3 level in HeLa tumor xenograft; assay: Caspase-3 level detected in Dox-treated tumors; format: in vivo, nude mice; conditions: intratumoral Dox 0.2 mg, 4 days post treatment
Outline: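 HeLa xenografts on the right shoulder of nude mice were imaged before and 4 days after intratumoral Dox (0.2 mg). The 18F-labeled caspase-3-activatable nano-aggregation tracer or its D-peptide control (5–15 MBq) was given i.v. by tail vein. Static 5 min PET scans were taken at 65, 125 and 182 min post injection. Tumor and muscle uptake was reported as %ID/g, with the tumor/muscle ratio taken from average region uptake.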

[3] = tested on: apoptotic tumors; conditions: ref 7a; cited from earlier work

Structure (SMILES)	caspase-3 activity of lysates of Dox-treated cells vs non-treated cells [1]	caspase-3 level increase in treated tumors [2]	trend of uptake in apoptotic tumors over time after injection [3]
COc1cccc2c1C(=O)c1c(O)c3c(c(O)c1C2=O)C[C@@](O)(C(=O)CO)C[C@@H]3O[C@H]1C[C@H](N)[C@H](O)[C@H](C)O1 [Dox, doxorubicin]	9.5 fold	1.9 fold	
O=C1C(=O)N(Cc2cn(CC[18F])nn2)c2ccc(S(=O)(=O)N3CCCC3COc3ccc(F)cc3F)cc21 (stereo not drawn) [[^18F]ICMT-11]			decreased over the time after injection
